Reference: ChEMBL document CHEMBL1649414, “Synthesis and antiprotozoal activity of N-alkoxy analogues of the trypanocidal lead compound 4,4'-bis(imidazolinylamino)diphenylamine with improved human blood-brain barrier permeability” (J Med Chem, 2011)
Active and inactive are the calls of the source. The calls are words filed in the database; no cut-off is given here.

What was measured:
[1] = system: Trypanosoma brucei rhodesiense; assay: Antiprotozoal activity against bloodstream forms of Trypanosoma brucei rhodesiense STIB900 by alamar blue assay; assay type: functional, organism-based
Procedure, shortened: (§1)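 Alamar blue read-out; IC50 determined against bloodstream-form STIB900 trypanosomes, axenically grown L. donovani MHOM/ET/67/L82 amastigotes, or rat skeletal myoblast L-6 cells (cytotoxicity).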

[2] = Selectivity index, ratio of IC50 for rat L6 cells to IC50 for chloroquine and pyrimethamine-resistant erythrocytic stages of Plasmodium falciparum K1; assay type: toxicity, cell-based; conditions: L6 cells versus Plasmodium falciparum K1 erythrocytic stages, read-out: Ratio IC50
Procedure, shortened: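 Selectivity index = IC50 (rat L-6 myoblasts, Alamar blue assay)/IC50 (P. falciparum K1 erythrocytic stages, [3H]hypoxanthine incorporation assay).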

L6 = assay: Cytotoxicity against rat L6 cells; assay type: cell-based; procedure, shortened: as §1
[3] = system: Trypanosoma brucei rhodesiense; assay: Antitrypanosomal activity against Trypanosoma brucei rhodesiense STIB900 infected in NMRI mouse assessed as host survival after 60 days at 20 mg/kg, ip qd for 4 days administered after 3 to 6 days postinfection; assay type: functional, organism-based; set-up: dose 20 mg/kg
Procedure, shortened: (§2)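 Female NMRI mice infected ip with 2 10^4 bloodstream STIB900 forms; groups of four dosed ip (4 × 20 mg/kg) or orally (4 × 50 mg/kg) on days 3–6 post-infection; untreated infected controls. Tail-blood parasitemia followed to day 60; surviving aparasitemic mice at day 60 counted cured; mean survival and relapse days recorded.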

[4] = Selectivity index, ratio of IC50 for rat L6 cells to IC50 for Trypanosoma brucei rhodesiense STIB900; assay type: toxicity, cell-based; conditions: L6 cells versus Trypanosoma brucei rhodesiense STIB900, read-out: Ratio IC50
Procedure, shortened: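 Selectivity index = IC50 (rat L-6 myoblasts)/IC50 (T. b. rhodesiense STIB900 bloodstream forms). Both IC50 values were determined by Alamar blue assay.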

[5] = system: Trypanosoma brucei rhodesiense; assay: Antitrypanosomal activity against Trypanosoma brucei rhodesiense STIB900 infected in NMRI mouse assessed as host survival after 60 days at 50 mg/kg, po qd for 4 days administered after 3 to 6 days postinfection; assay type: functional, organism-based; set-up: dose 50 mg/kg; procedure, shortened: as §2
[6] = system: Trypanosoma brucei rhodesiense; assay: Antitrypanosomal activity against Trypanosoma brucei rhodesiense STIB900 infected in NMRI mouse assessed as day of host death after 60 days at 20 mg/kg, ip qd for 4 days administered after 3 to 6 days postinfection; assay type: functional; conditions: route intraperitoneal
Procedure, shortened: (§3)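 Female NMRI mice infected ip with 2 104 bloodstream forms of T. b. rhodesiense STIB900. Groups of four mice were treated ip (4 × 20 mg/kg) or po (4 × 50 mg/kg) on four consecutive days, days 3–6 postinfection. Untreated infected controls were included. Tail blood parasitemia was monitored to day 60. Day of death was recorded (cured mice counted as >60) to give mean survival days.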

[7] = system: Trypanosoma brucei rhodesiense; assay: Antitrypanosomal activity against Trypanosoma brucei rhodesiense STIB900 infected in NMRI mouse assessed as day of host death after 60 days at 50 mg/kg, po qd for 4 days administered after 3 to 6 days postinfection; assay type: functional; procedure, shortened: as §3
Trypanosoma cruzi = assay: Antiprotozoal activity against trypomastigote forms of Trypanosoma cruzi Tulahuen C2C4 expressing LacZ by colorimetric CPRG assay
Leishmania donovani = assay: Antiprotozoal activity against amastigotes of Leishmania donovani MHOM/ET/67/L82 by alamar blue assay; assay type: functional, organism-based; procedure, shortened: as §1
Plasmodium falciparum = assay: Antiprotozoal activity against chloroquine and pyrimethamine-resistant erythrocytic stages of Plasmodium falciparum K1 by [3H]hypoxanthine incorporation assay; assay type: functional, organism-based
Procedure, shortened: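 P. falciparum K1 (chloroquine- and pyrimethamine-resistant) erythrocytic stages; IC50 determined by [3H]hypoxanthine incorporation assay.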

## c1ccc(CON2CCN=C2Nc2ccc(Nc3ccc(NC4=NCCN4OCc4ccccc4)cc3)cc2)cc1
[1]
  IC50: 0.32 µM
[2]
  selectivity ratio: 56
L6
  IC50: 11 µM
[3]
  Activity: inactive
[4]
  selectivity ratio: 34.7
[5]
  Activity: inactive
[6]
  Activity: 7 days
[7]
  Activity: 7 days
Trypanosoma cruzi
  IC50: 6.6 µM
Leishmania donovani
  IC50: 104 µM
Plasmodium falciparum
  IC50: 0.2 µM

## O=C1c2ccccc2C(=O)N1CCN(OCc1ccccc1)C(=S)Nc1ccc(Nc2ccc(NC(=S)N(CCN3C(=O)c4ccccc4C3=O)OCc3ccccc3)cc2)cc1
[1]
  IC50: 86.7 µM
L6
  IC50: > 102 µM
Trypanosoma cruzi
  IC50: > 100 µM
Leishmania donovani
  IC50: 36 µM
Plasmodium falciparum
  IC50: 1.36 µM

## CON(CCN1C(=O)c2ccccc2C1=O)C(=S)Nc1ccc(Nc2ccc(NC(=S)N(CCN3C(=O)c4ccccc4C3=O)OC)cc2)cc1
[1]
  IC50: 73.8 µM
L6
  IC50: > 124 µM
Trypanosoma cruzi
  IC50: > 124 µM
Leishmania donovani
  IC50: 69 µM
Plasmodium falciparum
  IC50: 2.64 µM

## ON1CCN=C1Nc1ccc(Nc2ccc(NC3=NCCN3O)cc2)cc1
[1]
  IC50: 0.37 µM
[2]
  selectivity ratio: 1670
L6
  IC50: 92 µM
[3]
  Activity: inactive
[4]
  selectivity ratio: 236
[5]
  Activity: inactive
[6]
  Activity: 25.3 days
[7]
  Activity: 7 days
Trypanosoma cruzi
  IC50: > 204 µM
Leishmania donovani
  IC50: 58 µM
Plasmodium falciparum
  IC50: 0.055 µM

## CON(CCNC(=S)Nc1ccc(Nc2ccc(NC(=S)NCCN(OC)S(=O)(=O)c3ccccc3[N+](=O)[O-])cc2)cc1)S(=O)(=O)c1ccccc1[N+](=O)[O-]
[1]
  IC50: 61.3 µM
L6
  IC50: > 107 µM
Trypanosoma cruzi
  IC50: > 108 µM
Leishmania donovani
  IC50: 68 µM
Plasmodium falciparum
  IC50: 1.81 µM

## c1cc(Nc2ccc(NC3=NCCN3OC3CCCCO3)cc2)ccc1NC1=NCCN1OC1CCCCO1 (stereo not given)
[1]
  IC50: 1.18 µM
[2]
  selectivity ratio: 26
L6
  IC50: 20 µM
[3]
  Activity: inactive
[4]
  selectivity ratio: 17
[5]
  Activity: inactive
[6]
  Activity: 7 days
[7]
  Activity: 7 days
Trypanosoma cruzi
  IC50: 24 µM
Leishmania donovani
  IC50: 41 µM
Plasmodium falciparum
  IC50: 0.75 µM

## c1cc(Nc2ccc(NC3=NCCS3)cc2)ccc1NC1=NCCS1
[1]
  IC50: 11.1 µM
[2]
  selectivity ratio: 21
L6
  IC50: 52 µM
[4]
  selectivity ratio: 4.7
Trypanosoma cruzi
  IC50: 30 µM
Leishmania donovani
  IC50: 120 µM
Plasmodium falciparum
  IC50: 2.43 µM

## c1cc(Nc2ccc(NC3=NCCN3)cc2)ccc1NC1=NCCN1
[2]
  selectivity ratio: 24100
[3]
  Activity: Active
[4]
  selectivity ratio: 3070
[5]
  Activity: inactive
[6]
  Activity: >60 days
[7]
  Activity: 7.75 days
Plasmodium falciparum
  IC50: 0.009 µM

## CCON(CCNC(=S)Nc1ccc(Nc2ccc(NC(=S)NCCN(OCC)S(=O)(=O)c3ccccc3[N+](=O)[O-])cc2)cc1)S(=O)(=O)c1ccccc1[N+](=O)[O-]
[1]
  IC50: 14.9 µM
[2]
  selectivity ratio: 35
L6
  IC50: 67 µM
Trypanosoma cruzi
  IC50: > 104 µM
Leishmania donovani
  IC50: 14 µM
Plasmodium falciparum
  IC50: 1.94 µM

## CON1CCN=C1Nc1ccc(Nc2ccc(NC3=NCCN3OC)cc2)cc1
[1]
  IC50: 0.83 µM
[2]
  selectivity ratio: 120
L6
  IC50: 54 µM
[3]
  Activity: inactive
[4]
  selectivity ratio: 65.6
[5]
  Activity: inactive
[6]
  Activity: 7 days
[7]
  Activity: 7 days
Trypanosoma cruzi
  IC50: 136 µM
Leishmania donovani
  IC50: 39 µM
Plasmodium falciparum
  IC50: 0.45 µM

## CCON1CCN=C1Nc1ccc(Nc2ccc(NC3=NCCN3OCC)cc2)cc1
[1]
  IC50: 0.73 µM
[2]
  selectivity ratio: 68
L6
  IC50: 40 µM
[3]
  Activity: inactive
[4]
  selectivity ratio: 55
[5]
  Activity: inactive
[6]
  Activity: 7 days
[7]
  Activity: 7 days
Trypanosoma cruzi
  IC50: 87 µM
Leishmania donovani
  IC50: 62 µM
Plasmodium falciparum
  IC50: 0.59 µM
